The target of assay [1] is T1, Bcl-2-like protein 1 (Homo sapiens, UniProt Q07817). The experiment in a line: Binding affinity to N-terminal GST-tagged BCL-XL (unknown origin) assessed as association rate constant by SPR analysis. (In general: SPR reads the build-up and loss of mass on a sensor chip optically.)
In assay [2] the target is T1, Bcl-2-like protein 1. Put plainly: Binding affinity to N-terminal GST-tagged BCL-XL (unknown origin) assessed as residence half-life by SPR analysis.
Assay [3] addresses T1, Bcl-2-like protein 1. Put plainly: Binding affinity to N-terminal GST-tagged BCL-XL (unknown origin) assessed as equilibrium dissociation constant by SPR analysis.
Assay [4] concerns the target T1, Bcl-2-like protein 1. Put plainly: Inhibition of F-Bak binding to GST-tagged BCL-XL (unknown origin) measured after 1 hr by TR-FRET assay. (In general: TR-FRET usually uses a lanthanide donor and a delayed reading to cut background.)
Assay [5] deals with T1, Bcl-2-like protein 1. Put plainly: Binding affinity to N-terminal GST-tagged BCL-XL (unknown origin) assessed as dissociation rate constant by SPR analysis.
Assay [6] concerns RS4-11. The experiment in a line: Cytotoxicity against human RS4-11 cells assessed as reduction in cell viability measured after 48 hrs by celltiter-glo assay. In kind it is functional, cell-based. The note with it: RS4-11, 48 h. On the technique in general: ATP-based viability assays read luminescence as a measure of living cells.
Assay [7] deals with Induced myeloid leukemia cell differentiation protein Mcl-1 (Homo sapiens, UniProt Q07820). The experiment in a line: Inhibition of F-Bak binding to GST-tagged MCL1 (unknown origin) measured after 1 hr by TR-FRET assay.
Chain of Induced myeloid leukemia cell differentiation protein Mcl-1 (Q07820 whole entry): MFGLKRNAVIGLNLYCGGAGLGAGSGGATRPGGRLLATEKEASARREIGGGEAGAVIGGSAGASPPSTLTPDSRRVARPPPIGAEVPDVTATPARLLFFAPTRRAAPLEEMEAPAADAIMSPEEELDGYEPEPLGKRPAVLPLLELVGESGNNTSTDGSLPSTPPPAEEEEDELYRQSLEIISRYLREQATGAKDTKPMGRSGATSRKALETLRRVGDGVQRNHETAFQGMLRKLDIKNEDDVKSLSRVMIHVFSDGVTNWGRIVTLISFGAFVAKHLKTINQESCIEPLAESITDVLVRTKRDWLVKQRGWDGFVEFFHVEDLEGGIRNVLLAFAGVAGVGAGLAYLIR
The species named for assay [8] is Homo sapiens. Put plainly: Selectivity ratio of Ki for inhibition of F-Bak binding to GST-tagged BCL2 (unknown origin) to Ki for inhibition of F-Bak binding to GST-tagged BCL-XL (unknown origin).
In assay [9] the test system is MOLT-4. Put plainly: Cytotoxicity against human MOLT-4 cells assessed as reduction in cell viability measured after 48 hrs by celltiter-glo assay. The note with it: MOLT-4, 48 h. The assay is classed as functional, cell-based.
Assay [10] concerns MOLT-4. Put plainly: Induction of mitochondrial membrane depolarization in human MOLT-4 cells measured after 24 hrs. The assay is classed as functional, cell-based.
In assay [11] the test system is MOLT-4. Put plainly: Induction of apoptosis in human MOLT-4 cells assessed as externalization of phosphatidylserine measured after 24 hrs by annexin-V staining based flow cytometry. In kind it is functional, cell-based. In short, it runs like this:
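Phosphatidylserine exposure in MOLT-4 cells was scored by annexin V binding after 24 h exposure to increasing inhibitor concentrations. Results are expressed as percent annexin V-positive cells.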

The subject of assay [12] is MOLT-4. The experiment in a line: Induction of apoptosis in human MOLT-4 cells assessed as activation of caspase-3/7 measured after 24 hrs by caspase-3/7 fluorescence assay. In kind it is functional, cell-based. In short, it runs like this:
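MOLT-4 cells incubated 24 h with a rising concentration series of inhibitor. Read-out was caspase-3 and caspase-7 activation, reported as percentage of caspase-3/-7-positive cells.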

Assay [13] deals with Apoptosis regulator Bcl-2 (Homo sapiens, UniProt P10415). Put plainly: Inhibition of F-Bak binding to GST-tagged BCL2 (unknown origin) measured after 1 hr by TR-FRET assay.
Chain of Apoptosis regulator Bcl-2 (P10415 whole entry): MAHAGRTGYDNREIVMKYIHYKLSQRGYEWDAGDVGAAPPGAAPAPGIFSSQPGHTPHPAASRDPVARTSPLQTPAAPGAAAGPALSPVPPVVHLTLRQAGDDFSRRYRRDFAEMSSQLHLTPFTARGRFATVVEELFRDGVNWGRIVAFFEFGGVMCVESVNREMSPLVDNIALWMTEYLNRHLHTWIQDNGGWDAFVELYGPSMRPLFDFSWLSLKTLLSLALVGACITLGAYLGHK

T1 sequence (Q07817 whole entry): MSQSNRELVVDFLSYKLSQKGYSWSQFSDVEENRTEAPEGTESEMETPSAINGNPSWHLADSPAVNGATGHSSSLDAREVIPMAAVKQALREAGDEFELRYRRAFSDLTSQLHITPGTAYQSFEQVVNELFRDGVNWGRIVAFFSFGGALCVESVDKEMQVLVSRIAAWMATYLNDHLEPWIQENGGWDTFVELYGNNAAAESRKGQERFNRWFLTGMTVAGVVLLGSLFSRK

In the case of `CN(C)CC[C@H](CSc1ccccc1)Nc1ccc(S(=O)(=O)NC(=O)c2csc(N3CCc4cccc(C(=O)Nc5nc6ccccc6s5)c4C3)n2)cc1[N+](=O)[O-]`, the K is 2.18 10^7/M/s in assay [1] and 0.0109 s⁻¹ in [5]. Also, the T1/2 in assay [2] is 1 min. Moreover, in assay [3], the Kd – broadly, the equilibrium constant for the complex coming apart – stood at 0.5 nM. Also, the inhibition constant Ki (as a rule, the dissociation constant of the complex between target and ligand, obtained from inhibition or displacement) in assay [4] is 0.14 nM; in assay [7], greater than 1560 nM. The EC50 in assay [6] and in [9] was greater than 5000 nM throughout. Moreover, the Ratio Ki in [8] is greater than 220.

Consider `O=C(NS(=O)(=O)c1ccc(N[C@H](CCN2CCOCC2)CSc2ccccc2)c(S(=O)(=O)C(F)(F)F)c1)c1csc(N2CCc3cccc(C(=O)Nc4nc5ccccc5s4)c3C2)n1`, for which the K in assay [1] is 5.88 10^5/M/s; in assay [5], 0.000234 s⁻¹. Moreover, the T1/2 in assay [2] turned out to be 49 min. Besides, the Kd in assay [3] is 0.4 nM. In addition, the inhibition constant Ki is 0.43 nM in assay [4], greater than 3900 nM in [7] and 193 nM in [13]. For the same molecule, the Activity entry in assay [10], in assay [11] and in assay [12] was “Dose-dependent effect” throughout. Also, the 50% effective concentration (EC50) (in general, the concentration that produces a half-maximal response) in assay [6] is greater than 5000 nM; in assay [9] it was 80 nM. Moreover, the Ratio Ki in [8] is greater than 220.

(Values after ChEMBL document CHEMBL4706772, “Structure-Based Design of A-1293102, a Potent and Selective BCL-X Inhibitor” (ACS Med Chem Lett, 2021).)
